Laboratory results: ChEMBL document CHEMBL1155279, “1,5-Diaryl-2-ethyl pyrrole derivatives as antimycobacterial agents: design, synthesis, and microbiological evaluation” (Eur J Med Chem, 2009)
≈ marks a conversion by molar mass, not a printed value.

Experiments:
[1] = test system: Mycobacterium tuberculosis; test: Antimycobacterial activity against Mycobacterium tuberculosis CIP 103471 by twofold agar dilution method; assay type: functional
In short: (§1)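 Twofold agar dilution in Middlebrook 7H11 agar with 10% OADC (oleic acid, albumin, dextrose). Compounds dissolved in DMSO at 5 mg/mL (one in ethanol at 6 mg/mL), stock, stored cold. MIC determined for each strain. Strains: M. tuberculosis CIP 103471, H37Rv ATCC 27294, rifampicin-resistant ATCC 35838, M. avium CIP 103317.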

[2] = Protection index, ratio of MNTD for african green monkey Vero cells to MIC for Mycobacterium tuberculosis CIP 103471; assay type: functional
In short: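 Vero cells exposed to drug; after 72 h of incubation, morphology was checked microscopically. MNTD is the highest concentration with no morphological change. PI = MNTD/MIC, with MIC from twofold agar dilution in Middlebrook 7H11 + 10% OADC against M. tuberculosis CIP 103471.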

[3] = test system: Mycobacterium tuberculosis; test: Antimycobacterial activity against Mycobacterium tuberculosis H37Rv by twofold agar dilution method; assay type: functional; in short: as §1
[4] = test system: Mycobacterium avium; test: Antimycobacterial activity against Mycobacterium avium CIP 103317 by twofold agar dilution method; assay type: functional; in short: as §1
[5] = Cytotoxicity against african green monkey Vero cells after 72 hrs; assay type: cell-based; details: chlorocebus sabaeus
In short: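 Vero cells exposed to compounds (stocks 5 mg/mL in DMSO; one compound 6 mg/mL in ethanol). After 72 h incubation, cells examined microscopically for morphological changes. Maximum non-toxic dose (MNTD) taken as the highest drug concentration producing no morphological change.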

SMILES | MIC [1] [µg/mL] | PI [2] | MIC [3] [µg/mL] | MIC [4] [µg/mL] | MNTC at 72 h [5] [µg/mL]
Cc1c(CN2CCSCC2)cc(-c2ccccc2)n1-c1ccccc1 | 1 (≈ 2.87 µM) | 32 |  |  | 
Cc1c(CN2CCSCC2)cc(-c2ccc(F)cc2)n1-c1ccccc1 | 0.5 (≈ 1.36 µM) | 8 |  |  | 
Cc1c(CN2CCSCC2)cc(-c2ccccc2F)n1-c1ccccc1F | 1 (≈ 2.6 µM) | 32 |  |  | 
CCc1c(CN2CCSCC2)cc(-c2ccccc2)n1-c1ccccc1 | 2 (≈ 5.52 µM) | 8 | 4 (≈ 11 µM) | 8 (≈ 22.1 µM) | 16
CO[C@H]1/C=C/O[C@@]2(C)Oc3c(C)c(O)c4c(O)c(c(/C=N/N5CCN(C)CC5)c(O)c4c3C2=O)NC(=O)/C(C)=C\C=C\[C@H](C)[C@H](O)[C@@H](C)[C@@H](O)[C@@H](C)[C@H](OC(C)=O)[C@@H]1C [RIFAMPIN] | 0.25 (≈ 0.304 µM) | 256 | 0.25 (≈ 0.304 µM) | 0.25 (≈ 0.304 µM) | 64
CCc1c(CN2CCSCC2)cc(-c2ccc(F)cc2)n1-c1ccc(F)cc1 | 16 (≈ 40.1 µM) | 0.5 |  | 16 (≈ 40.1 µM) | 8
CCc1c(CN2CCSCC2)cc(-c2ccc(F)cc2)n1-c1ccccc1F | 2 (≈ 5.02 µM) | 4 | 2 (≈ 5.02 µM) | 8 (≈ 20.1 µM) | 8
CCc1c(CN2CCSCC2)cc(-c2ccccc2)n1-c1ccc(F)cc1 | 2 (≈ 5.26 µM) | 8 | 4 (≈ 10.5 µM) | 16 (≈ 42 µM) | 16
Cc1c(CN2CCSCC2)cc(-c2ccccc2)n1-c1ccc(F)cc1 | 0.4 (≈ 1.09 µM) | 20 |  |  | 
CCc1c(CN2CCN(C)CC2)cc(-c2ccc(Cl)cc2)n1-c1ccc(Cl)cc1 | 2 (≈ 4.67 µM) | 4 | 4 (≈ 9.34 µM) | 4 (≈ 9.34 µM) | 8
CCc1c(CN2CCSCC2)cc(-c2ccc(F)cc2)n1-c1ccccc1 | 1 (≈ 2.63 µM) | 8 | 1 (≈ 2.63 µM) | 8 (≈ 21 µM) | 8
Cc1c(CN2CCSCC2)cc(-c2ccc(F)cc2)n1-c1ccccc1F | 0.5 (≈ 1.3 µM) | 16 |  |  | 
Cc1c(CN2CCSCC2)cc(-c2ccc(F)cc2)n1-c1ccc(F)cc1 | 1 (≈ 2.6 µM) | 8 |  |  | 
Cc1ccc(-c2cc(CN3CCSCC3)c(C)n2-c2ccc(F)cc2)cc1 | 0.25 (≈ 0.657 µM) | 256 |  |  | 
CCc1c(CN2CCSCC2)cc(-c2ccccc2F)n1-c1ccccc1F | 4 (≈ 10 µM) | 2 | 8 (≈ 20.1 µM) | 16 (≈ 40.1 µM) | 8
Cc1c(CN2CCN(C)CC2)cc(-c2ccc(Cl)cc2)n1-c1ccc(Cl)cc1 | 1 (≈ 2.41 µM) | 4 | 1 (≈ 2.41 µM) | 0.5 (≈ 1.21 µM) | 4
CCc1c(CN2CCSCC2)cc(-c2ccc(C)cc2)n1-c1ccc(F)cc1 | 0.25 (≈ 0.634 µM) | >512 | 0.25 (≈ 0.634 µM) | 16 (≈ 40.6 µM) | > 128
CN[C@@H]1[C@H](O[C@H]2[C@H](O[C@H]3[C@H](O)[C@@H](O)[C@H](N=C(N)N)[C@@H](O)[C@@H]3N=C(N)N)O[C@@H](C)[C@]2(O)C=O)O[C@@H](CO)[C@H](O)[C@H]1O [STREPTOMYCIN] | 0.5 (≈ 0.86 µM) | 256 | 0.5 (≈ 0.86 µM) | 8 (≈ 13.8 µM) | 128
